In PubChem BioAssay AID602220 (Southern Research Specialized Biocontainment Screening …, 2012) one finds IC50 and inhibition data, which are given here for ten molecules.

Activity calls are given as the source filed them.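 Rule for the calls: active = at least 30% inhibition of the enzyme at any tested dose; inactive = the rest.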

For one assay, the target named is M17 leucyl aminopeptidase (Plasmodium falciparum 3D7). In words: Inhibition of P. falciparum M17 aminopeptidase – biochemical, QFRET, set 2, counter-screen for PfM18AAP inhibitor project, dose response (AID 602220). Particulars: recombinant PfM17LAP, H-Leu-NHMec fluorogenic cleavage. The gist of the method:
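Compound: 10 points, 1:2 steps, 100–0.2 µM | System: Recombinant PfM17LAP enzyme | Control set: Full reaction and no-enzyme background wells | Replicates: Triplicate | Incubation: 90 min reaction, room temperature | Medium: 50 mM Tris-HCl buffer pH 7.5 with 2 mM CoCl2 | Technique: Fluorescence, ex 370/em 460 nm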
On the technique in general: Counterscreens check selectivity or assay interference.
As for `Oc1ccc(CCNc2c3ccccc3nc3ccccc23)cc1O`, the IC50 is 14.2 µM. The same measure, in the same setting: for `CN1CCN(CCc2ccc(O)c(O)c2)CC1` the value was 94.3 µM; for `Oc1ccc(CCNc2ccnc3ccccc23)cc1O`, 30.1 µM; for `Oc1ccc(-c2csc(NC3CCCC3)n2)cc1O`, 29.8 µM. `CN1CCN(CCCc2ccc(O)c(O)c2)CC1`: the IC50 is 73.8 µM. Turning to `Oc1ccc(-c2csc(Nc3ncccn3)n2)cc1O`, the IC50 is 12.3 µM. As to `CCc1ccc(NC(=O)Cc2nc(-c3ccc(O)c(O)c3)cs2)cc1`, the IC50 was 57.8 µM. For `CN1CCN(c2nc(-c3ccc(O)c(O)c3)cs2)CC1`, the IC50 was 29.4 µM.

The same assay, now with this note: recombinant PfM17LAP, H-Leu-NHMec fluorogenic cleavage; at 100 µM (top of the series).
Regarding `COc1ccc(CCCN2CCN(C)CC2)cc1OC`, the inhibition entry is “inactive”. For the molecule `COc1ccc(CCNC(c2ccccc2)c2ccccc2)cc1OC`, the inhibition entry was “inactive”.

Broadly, the IC50 is the concentration needed to halve the response being measured.
